Results as given in ChEMBL document CHEMBL2390862, “Enmein-type diterpenoid analogs from natural kaurene-type oridonin: Synthesis and their antitumor biological evaluation” (Eur J Med Chem, 2013).

Assays:
Type in all cases: functional, cell-based
[1] = Cytotoxicity against human CaEs17 cells after 72 hrs by MTT assay; settings: CaEs17, 72 h
Method in brief: (§1)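 K562, CaEs-17, Bel-7402 and MGC-803 cells in log phase seeded at 5 × 10⁴ cells/mL, incubated with or without test compounds at 37 °C, 5% CO₂; after 72 h MTT (5 mg/mL stock) added for 4 h, formazan dissolved in DMSO, OD read at 490 nm. Negative reference 0.1% DMSO, Taxol positive control. IC50 as mean ± S.D. of three independent experiments.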

MGC-803 = test: Cytotoxicity against human MGC803 cells after 72 hrs by MTT assay; settings: MGC-803, 72 h; method in brief: as §1
K562 = test: Cytotoxicity against human K562 cells after 72 hrs by MTT assay; settings: K562, 72 h; method in brief: as §1
Bel-7402 = test: Cytotoxicity against human Bel7402 cells after 72 hrs by MTT assay; settings: Bel-7402, 72 h; method in brief: as §1

SMILES | IC50 [1] [µM] | IC50 (MGC-803) [µM] | IC50 (K562) [µM] | IC50 (Bel-7402) [µM]
C=C1C(=O)[C@@]23C(=O)O[C@H]4CCC(C)(C)[C@H]5[C@H](O)OC[C@@]45[C@@H]2CC[C@@H]1[C@H]3OC(=O)CC | 1.21 | 1.56 | 1.02 | 1.53
CC(=O)O[C@H]1C(=O)[C@@]2(C)[C@H]([C@H](OC(=O)c3ccccc3)[C@]3(O)C[C@H](OC(=O)[C@H](O)[C@@H](NC(=O)c4ccccc4)c4ccccc4)C(C)=C1C3(C)C)[C@]1(OC(C)=O)CO[C@@H]1C[C@@H]2O [PACLITAXEL] | 0.43 |  |  | 
C=C1C(=O)[C@@]23C(=O)O[C@H]4CCC(C)(C)[C@H]5[C@H](O)OC[C@@]45[C@@H]2CC[C@@H]1[C@H]3OC(=O)c1ccccc1 | 0.54 | 0.93 | 0.21 | 1.42
C=C1C(=O)[C@@]23C(=O)O[C@H]4CCC(C)(C)[C@H]5[C@H](O)OC[C@@]45[C@@H]2CC[C@@H]1[C@H]3OC(=O)c1ccccc1Cl | 0.6 | 0.8 | 0.22 | 0.85
C=C1C(=O)[C@@]23C(=O)O[C@H]4CCC(C)(C)[C@H]5[C@H](O)OC[C@@]45[C@@H]2CC[C@@H]1[C@H]3OC(=O)c1ccc(OC)cc1 | 2.71 | 3.33 | 0.69 | 1.79
C=C1C(=O)[C@@]23C(=O)O[C@H]4CCC(C)(C)[C@H]5[C@H](O)OC[C@@]45[C@@H]2CC[C@@H]1[C@H]3OC(=O)c1ccc(C)cc1 | 0.45 | 0.61 | 0.14 | 1.01
